Test results as given in ChEMBL document CHEMBL5724801, “EUbOPEN Chemogenomics Library - Multiplex” (2024).
Values joined by “and” are separate entries in the source; they are usually repeats but may differ in a detail not shown here. Equal values may be shown once.

Test system: Fibroblast
Experiment: Multiplex assay against human fibroblast
Type: toxicity, cell-based
Outline: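 Live cells were stained at seeding with Hoechst33342, BioTracker Green Microtubule Cytoskeleton Dye, MitoTracker Red and Annexin V Alexa Fluor 680, then imaged on a CQ1 microscope at 37°C and 5% CO2 after compound addition. CellPathfinder machine-learning gating split cells into Hoechst high-intensity objects or normal cells. Normal cells were split into healthy, pyknosed or fragmented nuclei, and pyknosed cells into mitotic or apoptotic. Tubulin, mitochondrial-mass and membrane-permeability phenotypes are per cents of healthy-nucleus cells.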

[1] = 12 h, 1 µM, compound concentration 1 uM
[2] = 12 h, 10 µM, compound concentration 10 uM
[3] = 24 h, 1 µM, compound concentration 1 uM
[4] = 24 h, 10 µM, compound concentration 10 uM
[5] = 48 h, 1 µM, compound concentration 1 uM
[6] = 48 h, 10 µM, compound concentration 10 uM

With `CCCn1c(=O)c2[nH]c(C3CCCC3)nc2n(CCC)c1=O` [1,3-DIPROPYL-8-CYCLOPENTYLXANTHINE [DPCPX]] the “Population Apoptotic (%)” value [1] was 38% and 30%, the “Population Fragmented Nuclei (%)” value [1] was 10% and 25% and the “Population Healthy Nuclei (%)” value [1] was 73% and 46%. For the same compound, the “Population Hoechst High Intensity Objects (%)” value [1] was 3%, the “Population Membrane Permeable-Phenotype (%)” value [1] was 0% and 1% and the “Population Mitochondria Different-Phenotype (%)” value [1] was 1% and 10%. The “Population Mitotic Cells (%)” value [1] was 61% and 69%, the “Population Normal (%)” value [1] was 96% and the “Population Pyknosed Nuclei (%)” value [1] was 15% and 28%. For the same compound, the “Population Tubulin-Different-Phenotype (%)” value [1] was 29% and 50%, the “Total Cell Count” value [1] was 175 and 156 and the “Population Apoptotic (%)” value [2] was 58% and 25%. The “Population Fragmented Nuclei (%)” value [2] was 18% and 32%, the “Population Healthy Nuclei (%)” value [2] was 65% and 47% and the “Population Hoechst High Intensity Objects (%)” value [2] was 3% and 6%. The “Population Membrane Permeable-Phenotype (%)” value [2] was 0% and 12%, the “Population Mitochondria Different-Phenotype (%)” value [2] was 10% and 3% and the “Population Mitotic Cells (%)” value [2] was 41% and 75%. The “Population Normal (%)” value [2] was 96% and 93%, the “Population Pyknosed Nuclei (%)” value [2] was 17% and 20% and the “Population Tubulin-Different-Phenotype (%)” value [2] was 47% and 59%. The “Total Cell Count” value [2] was 104 and 129, the “Population Apoptotic (%)” value [3] was 50% and 75% and the “Population Fragmented Nuclei (%)” value [3] was 13% and 30%. The “Population Healthy Nuclei (%)” value [3] was 77% and 48%, the “Population Hoechst High Intensity Objects (%)” value [3] was 2% and 3% and the “Population Membrane Permeable-Phenotype (%)” value [3] was 0% and 4%. For the same compound, the “Population Mitochondria Different-Phenotype (%)” value [3] was 2% and 12%, the “Population Mitotic Cells (%)” value [3] was 50% and 24% and the “Population Normal (%)” value [3] was 97% and 96%. The “Population Pyknosed Nuclei (%)” value [3] was 9% and 21%, the “Population Tubulin-Different-Phenotype (%)” value [3] was 30% and 54% and the “Total Cell Count” value [3] was 177 and 159. For the same compound, the “Population Fragmented Nuclei (%)” value [4] was 17% and 35%, the “Population Healthy Nuclei (%)” value [4] was 61% and 40% and the “Population Hoechst High Intensity Objects (%)” value [4] was 3% and 6%. For the same compound, the “Population Membrane Permeable-Phenotype (%)” value [4] was 6% and 8%, the “Population Mitochondria Different-Phenotype (%)” value [4] was 9% and 4% and the “Population Mitotic Cells (%)” value [4] was 36% and 79%. The “Population Normal (%)” value [4] was 96% and 93%, the “Population Pyknosed Nuclei (%)” value [4] was 22% and 24% and the “Population Tubulin-Different-Phenotype (%)” value [4] was 49% and 63%. For the same compound, the “Total Cell Count” value [4] was 104 and 125, the “Population Apoptotic (%)” value [5] was 72% and 47% and the “Population Fragmented Nuclei (%)” value [5] was 16% and 39%. The “Population Healthy Nuclei (%)” value [5] was 70% and 48%, the “Population Hoechst High Intensity Objects (%)” value [5] was 2% and 7% and the “Population Membrane Permeable-Phenotype (%)” value [5] was 0% and 5%. The “Population Mitotic Cells (%)” value [5] was 27% and 52%, the “Population Normal (%)” value [5] was 97% and 92% and the “Population Pyknosed Nuclei (%)” value [5] was 12%. For the same compound, the “Population Tubulin-Different-Phenotype (%)” value [5] was 35% and 55%, the “Total Cell Count” value [5] was 182 and 170 and the “Population Apoptotic (%)” value [6] was 57% and 50%. For the same compound, the “Population Fragmented Nuclei (%)” value [6] was 24% and 43%, the “Population Healthy Nuclei (%)” value [6] was 55% and 45% and the “Population Hoechst High Intensity Objects (%)” value [6] was 3% and 2%. The “Population Mitochondria Different-Phenotype (%)” value [6] was 13% and 8%, the “Population Mitotic Cells (%)” value [6] was 42% and 50% and the “Population Normal (%)” value [6] was 96% and 97%. The “Population Pyknosed Nuclei (%)” value [6] was 20% and 10%, the “Population Tubulin-Different-Phenotype (%)” value [6] was 50% and 78% and the “Total Cell Count” value [6] was 98 and 136.
`CC1(COc2ccc3c(c2)ncn3-c2ccc3cccc(N4CCC(N)CC4)c3n2)COC1` [CRENOLANIB] was tested, and the “Population Fragmented Nuclei (%)” value [1] was 27% and 33%, the “Population Healthy Nuclei (%)” value [1] was 60% and 47% and the “Population Hoechst High Intensity Objects (%)” value [1] was 2% and 4%. For the same compound, the “Population Membrane Permeable-Phenotype (%)” value [1] was 0% and 7%, the “Population Mitochondria Different-Phenotype (%)” value [1] was 4% and 9% and the “Population Mitotic Cells (%)” value [1] was 38% and 81%. The “Population Normal (%)” value [1] was 97% and 95%, the “Population Pyknosed Nuclei (%)” value [1] was 12% and 18% and the “Population Tubulin-Different-Phenotype (%)” value [1] was 48% and 67%. For the same compound, the “Population Apoptotic (%)” value [2] was 33% and 34%, the “Population Fragmented Nuclei (%)” value [2] was 21% and 29% and the “Population Healthy Nuclei (%)” value [2] was 48% and 40%. The “Population Hoechst High Intensity Objects (%)” value [2] was 4% and 13%, the “Population Membrane Permeable-Phenotype (%)” value [2] was 2% and 6% and the “Population Mitochondria Different-Phenotype (%)” value [2] was 6% and 9%. The “Population Mitotic Cells (%)” value [2] was 66% and 65%, the “Population Normal (%)” value [2] was 95% and 86% and the “Population Pyknosed Nuclei (%)” value [2] was 30%. The “Population Tubulin-Different-Phenotype (%)” value [2] was 43% and 48%, the “Population Apoptotic (%)” value [3] was 92% and 50% and the “Population Fragmented Nuclei (%)” value [3] was 29% and 41%. For the same compound, the “Population Healthy Nuclei (%)” value [3] was 60% and 48%, the “Population Hoechst High Intensity Objects (%)” value [3] was 0% and 1% and the “Population Membrane Permeable-Phenotype (%)” value [3] was 0% and 4%. For the same compound, the “Population Mitochondria Different-Phenotype (%)” value [3] was 9%, the “Population Normal (%)” value [3] was 99% and 98% and the “Population Pyknosed Nuclei (%)” value [3] was 9% and 10%. The “Population Tubulin-Different-Phenotype (%)” value [3] was 61% and 63%, the “Population Apoptotic (%)” value [4] was 36% and 34% and the “Population Fragmented Nuclei (%)” value [4] was 23% and 25%. The “Population Healthy Nuclei (%)” value [4] was 51% and 46%, the “Population Hoechst High Intensity Objects (%)” value [4] was 16% and 17% and the “Population Membrane Permeable-Phenotype (%)” value [4] was 0% and 6%. The “Population Mitochondria Different-Phenotype (%)” value [4] was 8% and 6%, the “Population Mitotic Cells (%)” value [4] was 63% and 65% and the “Population Normal (%)” value [4] was 83% and 82%. For the same compound, the “Population Pyknosed Nuclei (%)” value [4] was 24% and 28%, the “Population Tubulin-Different-Phenotype (%)” value [4] was 23% and 38% and the “Population Fragmented Nuclei (%)” value [5] was 32% and 44%. The “Population Healthy Nuclei (%)” value [5] was 60% and 44%, the “Population Hoechst High Intensity Objects (%)” value [5] was 1% and 0% and the “Population Membrane Permeable-Phenotype (%)” value [5] was 0% and 5%. For the same compound, the “Population Mitochondria Different-Phenotype (%)” value [5] was 8% and 7%, the “Population Normal (%)” value [5] was 98% and 99% and the “Population Pyknosed Nuclei (%)” value [5] was 7% and 12%. The “Population Tubulin-Different-Phenotype (%)” value [5] was 55% and 74%, the “Population Apoptotic (%)” value [6] was 42% and 37% and the “Population Fragmented Nuclei (%)” value [6] was 16% and 23%. For the same compound, the “Population Healthy Nuclei (%)” value [6] was 62% and 42%, the “Population Hoechst High Intensity Objects (%)” value [6] was 24% and 21% and the “Population Membrane Permeable-Phenotype (%)” value [6] was 1%. The “Population Mitochondria Different-Phenotype (%)” value [6] was 6%, the “Population Mitotic Cells (%)” value [6] was 57% and 62% and the “Population Normal (%)” value [6] was 75% and 78%. For the same compound, the “Population Pyknosed Nuclei (%)” value [6] was 21% and 33% and the “Population Tubulin-Different-Phenotype (%)” value [6] was 23% and 27%.
With `Cc1cc(C(C#N)c2ccc(Cl)cc2)c(Cl)cc1NC(=O)c1cc(I)cc(I)c1O` (configuration not stated) [CLOSANTEL] the “Population Fragmented Nuclei (%)” value [1] was 11% and 4.88%, the “Population Healthy Nuclei (%)” value [1] was 69% and 80% and the “Population Hoechst High Intensity Objects (%)” value [1] was 0%. For the same compound, the “Population Membrane Permeable-Phenotype (%)” value [1] was 3.62% and 2.44%, the “Population Mitochondria Different-Phenotype (%)” value [1] was 10.14% and 4.88% and the “Population Mitotic Cells (%)” value [1] was 97.5% and 87.1%. The “Population Normal (%)” value [1] was 100%, the “Population Pyknosed Nuclei (%)” value [1] was 20% and 15.12% and the “Population Tubulin-Different-Phenotype (%)” value [1] was 11.59%. For the same compound, the “Total Cell Count” value [1] was 200 and 205, the “Population Fragmented Nuclei (%)” value [2] was 14.05% and 6.49% and the “Population Healthy Nuclei (%)” value [2] was 60.33% and 78.38%. The “Population Hoechst High Intensity Objects (%)” value [2] was 0%, the “Population Membrane Permeable-Phenotype (%)” value [2] was 3.42% and 2.76% and the “Population Mitochondria Different-Phenotype (%)” value [2] was 8.22% and 6.21%. For the same compound, the “Population Mitotic Cells (%)” value [2] was 95.16% and 78.57%, the “Population Normal (%)” value [2] was 100% and the “Population Pyknosed Nuclei (%)” value [2] was 25.62% and 15.14%. The “Population Tubulin-Different-Phenotype (%)” value [2] was 12.33% and 14.48%, the “Total Cell Count” value [2] was 242 and 185 and the “Population Apoptotic (%)” value [3] was 11.76% and 28.57%. The “Population Fragmented Nuclei (%)” value [3] was 7.66% and 4.52%, the “Population Healthy Nuclei (%)” value [3] was 77.03% and 88.44% and the “Population Hoechst High Intensity Objects (%)” value [3] was 0%. The “Population Membrane Permeable-Phenotype (%)” value [3] was 1.17% and 0.57%, the “Population Mitochondria Different-Phenotype (%)” value [3] was 7.6% and 4.55% and the “Population Mitotic Cells (%)” value [3] was 88.24% and 71.43%. For the same compound, the “Population Normal (%)” value [3] was 100%, the “Population Pyknosed Nuclei (%)” value [3] was 15.32% and 7.04% and the “Population Tubulin-Different-Phenotype (%)” value [3] was 12.28% and 13.07%. The “Total Cell Count” value [3] was 222 and 199, the “Population Apoptotic (%)” value [4] was 10.53% and 22.73% and the “Population Fragmented Nuclei (%)” value [4] was 9.54% and 3.72%. For the same compound, the “Population Healthy Nuclei (%)” value [4] was 74.69% and 84.57%, the “Population Hoechst High Intensity Objects (%)” value [4] was 0% and the “Population Membrane Permeable-Phenotype (%)” value [4] was 2.22% and 2.52%. The “Population Mitochondria Different-Phenotype (%)” value [4] was 3.89% and 5.03%, the “Population Mitotic Cells (%)” value [4] was 89.47% and 77.27% and the “Population Normal (%)” value [4] was 100%. For the same compound, the “Population Pyknosed Nuclei (%)” value [4] was 15.77% and 11.7%, the “Population Tubulin-Different-Phenotype (%)” value [4] was 12.78% and 13.84% and the “Total Cell Count” value [4] was 241 and 188. The “Population Apoptotic (%)” value [5] was 35.29% and 17.65%, the “Population Fragmented Nuclei (%)” value [5] was 10.13% and 6.91% and the “Population Healthy Nuclei (%)” value [5] was 82.38% and 85.25%. The “Population Hoechst High Intensity Objects (%)” value [5] was 0%, the “Population Membrane Permeable-Phenotype (%)” value [5] was 1.07% and 1.62% and the “Population Mitotic Cells (%)” value [5] was 64.71% and 82.35%. For the same compound, the “Population Normal (%)” value [5] was 100%, the “Population Pyknosed Nuclei (%)” value [5] was 7.49% and 7.83% and the “Population Tubulin-Different-Phenotype (%)” value [5] was 8.02% and 14.05%. The “Total Cell Count” value [5] was 227 and 217, the “Population Apoptotic (%)” value [6] was 33.33% and 66.67% and the “Population Fragmented Nuclei (%)” value [6] was 6.69% and 4.66%. The “Population Healthy Nuclei (%)” value [6] was 88.85% and 92.23%, the “Population Hoechst High Intensity Objects (%)” value [6] was 0% and the “Population Membrane Permeable-Phenotype (%)” value [6] was 0.84% and 3.93%. For the same compound, the “Population Mitochondria Different-Phenotype (%)” value [6] was 12.13% and 3.93%, the “Population Mitotic Cells (%)” value [6] was 66.67% and 33.33% and the “Population Normal (%)” value [6] was 100%. The “Population Pyknosed Nuclei (%)” value [6] was 4.46% and 3.11%, the “Population Tubulin-Different-Phenotype (%)” value [6] was 5.02% and 12.36% and the “Total Cell Count” value [6] was 269 and 193.
